Reference: ChEMBL document CHEMBL1765022, “Synthesis and biological evaluation of tetracyclic thienopyridones as antibacterial and antitumor agents” (Bioorg Med Chem, 2011)
In brackets after ≈: the same amount, converted by molar mass.

Legend:
Bacillus cereus = assay: Antimicrobial activity against Bacillus cereus ATCC 11778 by broth dilution method; type: functional
Outline: (§1)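 Twofold serial broth dilution in Mueller Hinton Broth. […] Growth (drug-free), DMSO solvent and organism-free sterility tubes were included. Three replicates per organism, at least three independent experiments.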

Priestia megaterium = assay: Antimicrobial activity against Bacillus megaterium ATCC 19213 by broth dilution method; type: functional; outline: as §1
Bacillus subtilis = assay: Antimicrobial activity against Bacillus subtilis ATCC 6633 by broth dilution method; type: functional; outline: as §1
[1] = Antimicrobial activity against Bacillus thuringiensis var.kurstaki BGSC 4D1 by broth dilution method; type: functional, Bacillus thuringiensis serovar kurstaki; outline: as §1
Staphylococcus aureus [2] = assay: Antimicrobial activity against Staphylococcus aureus ATCC 6538 by broth dilution method; type: functional; outline: as §1
Staphylococcus aureus [3] = assay: Antimicrobial activity against quinilone-pencillin-resistant Staphylococcus aureus isolate SAR 72 by broth dilution method; type: functional
Outline: (§2)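 Twofold serial broth dilution in Mueller Hinton Broth. […] Drug-free tubes, DMSO-only tubes and organism-free tubes served as growth, solvent and sterility controls. Three replicates per organism, at least three independent experiments.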

Staphylococcus aureus [4] = assay: Antimicrobial activity against quinilone-pencillin-resistant Staphylococcus aureus isolate SAR 4790 by broth dilution method; type: functional; outline: as §2
[5] = test system: Staphylococcus epidermidis; assay: Antimicrobial activity against Staphylococcus epidermidis ATCC 12228 by broth dilution method; type: functional; outline: as §1
[6] = test system: Staphylococcus epidermidis; assay: Antimicrobial activity against quinilone-pencillin-resistant Staphylococcus epidermidis clinical isolate by broth dilution method; type: functional
Acinetobacter baumannii [7] = assay: Antimicrobial activity against Acinetobacter baumannii ATCC 19606 by broth dilution method; type: functional; outline: as §1
Acinetobacter baumannii [8] = assay: Antimicrobial activity against quinilone-pencillin-resistant Acinetobacter baumannii clinical isolate by broth dilution method; type: functional
Escherichia coli [9] = assay: Antimicrobial activity against Escherichia coli ATCC 8739 by broth dilution method; type: functional; outline: as §1
Escherichia coli [10] = assay: Antimicrobial activity against quinilone-pencillin-resistant Escherichia coli clinical isolate by broth dilution method; type: functional
Haemophilus influenzae = assay: Antimicrobial activity against Haemophilus influenzae ATCC 19418 by broth dilution method; type: functional
Outline: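 H. influenzae was grown in Haemophilus Test Medium using twofold serial broth dilution. […] Drug-free, DMSO-only and organism-free control tubes were included. Triplicates, with at least three independent experiments.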

Pseudomonas aeruginosa = assay: Antimicrobial activity against Pseudomonas aeruginosa ATCC 9027 by broth dilution method; type: functional; outline: as §1
Saccharomyces cerevisiae = assay: Antimicrobial activity against Saccharomyces cerevisiae ATCC 9763 by broth dilution method; type: functional
Outline: (§3)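 Fungi were tested by twofold serial broth dilution in Sabouraud Dextrose Broth. Inoculum was 1x10³ CFU/mL, with 48 h at 30 °C before MIC determination. Growth, DMSO solvent and sterility controls were included. Three replicates per organism, at least three independent experiments.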

Candida tropicalis = assay: Antimicrobial activity against Candida tropicalis ATCC 1369 by broth dilution method; type: functional; outline: as §3
Aspergillus niger = assay: Antimicrobial activity against Aspergillus niger ATCC 6275 by broth dilution method; type: functional; outline: as §3
[11] = Inhibition of Escherichia coli DNA gyrase assessed as reduction of DNA supercoiling activity using pBR322 DNA substrate after 30 mins by electrophoresis
[12] = Inhibition of Escherichia coli topoisomerase 4 assessed as decatenation of kDNA after 30 mins by electrophoresis
Outline: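 E. coli topoisomerase IV decatenation of kinetoplast DNA was run in 40 mM HEPES-KOH pH 7.6 with 100 mM potassium glutamate, at varying compound amounts. Products were separated by agarose electrophoresis and quantified by gel documentation. IC₅₀ (µg/mL) is the concentration halving decatenation relative to drug-free enzyme control.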

NHDF = assay: Antitumor activity against human NHDF cells after 72 hrs by MTT assay; type: functional, cell-based
Outline: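 Cells were kept at 37 °C in 5% CO₂, in medium with 2 mM glutamine and 10% FBS; HuDe fibroblasts were grown in DMEM. Compounds were freshly dissolved in DMSO (final ≤0.1% v/v; controls received equal solvent) and applied at 0.1–20 µM for 72 h. Viability was read by MTT. IC₅₀ was extrapolated from Hill-fitted dose–response curves, from at least three independent experiments.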

## CO/N=C1\CN(c2nc3c(cc2F)c(=O)c(C(=O)O)cn3C2CC2)CC1CN (stereo not given) [GEMIFLOXACIN]
Bacillus cereus
  MIC: 0.07 µg/mL (≈ 0.18 µM)
Priestia megaterium
  MIC: 0.0003 µg/mL (≈ 0.00077 µM)
Bacillus subtilis
  MIC: 0.007 µg/mL (≈ 0.018 µM)
[1]
  MIC: 0.015 µg/mL (≈ 0.0385 µM)
Staphylococcus aureus [2]
  MIC: 0.015 µg/mL (≈ 0.0385 µM)
Staphylococcus aureus [3]
  MIC: 6 µg/mL (≈ 15.4 µM)
Staphylococcus aureus [4]
  MIC: 50 µg/mL (≈ 128 µM)
[5]
  MIC: 0.015 µg/mL (≈ 0.0385 µM)
[6]
  MIC: 50 µg/mL (≈ 128 µM)
Acinetobacter baumannii [7]
  MIC: 0.3 µg/mL (≈ 0.77 µM)
Acinetobacter baumannii [8]
  MIC: 100 µg/mL (≈ 257 µM)
Escherichia coli [9]
  MIC: 0.015 µg/mL (≈ 0.0385 µM)
Escherichia coli [10]
  MIC: 50 µg/mL (≈ 128 µM)
Haemophilus influenzae
  MIC: 0.015 µg/mL (≈ 0.0385 µM)
Pseudomonas aeruginosa
  MIC: 0.07 µg/mL (≈ 0.18 µM)
Saccharomyces cerevisiae
  MIC: > 100 µg/mL
Candida tropicalis
  MIC: > 100 µg/mL
Aspergillus niger
  MIC: > 100 µg/mL

## Clc1ccc(COC(Cn2ccnc2)c2ccc(Cl)cc2Cl)c(Cl)c1 (stereo not given) [MICONAZOLE]
Saccharomyces cerevisiae
  MIC: 12 µg/mL (≈ 28.8 µM)
Candida tropicalis
  MIC: 6 µg/mL (≈ 14.4 µM)
Aspergillus niger
  MIC: 3 µg/mL (≈ 7.21 µM)

## O=C(O)c1cn(C2CC2)c2cc(N3CCNCC3)c(F)cc2c1=O [CIPROFLOXACIN]
Bacillus cereus
  MIC: 0.3 µg/mL (≈ 0.905 µM)
Priestia megaterium
  MIC: 0.007 µg/mL (≈ 0.0211 µM)
Bacillus subtilis
  MIC: 0.03 µg/mL (≈ 0.0905 µM)
[1]
  MIC: 0.03 µg/mL (≈ 0.0905 µM)
Staphylococcus aureus [2]
  MIC: 0.3 µg/mL (≈ 0.905 µM)
Staphylococcus aureus [3]
  MIC: 100 µg/mL (≈ 302 µM)
Staphylococcus aureus [4]
  MIC: > 100 µg/mL
[5]
  MIC: 0.07 µg/mL (≈ 0.211 µM)
Acinetobacter baumannii [7]
  MIC: 0.7 µg/mL (≈ 2.11 µM)
Haemophilus influenzae
  MIC: 0.15 µg/mL (≈ 0.453 µM)
Pseudomonas aeruginosa
  MIC: 0.07 µg/mL (≈ 0.211 µM)
Saccharomyces cerevisiae
  MIC: > 100 µg/mL
Candida tropicalis
  MIC: > 100 µg/mL
Aspergillus niger
  MIC: > 100 µg/mL
[11]
  IC50: 0.34 µg/mL (≈ 1.03 µM)
[12]
  IC50: 4.6 µg/mL (≈ 13.9 µM)

## Cc1c2ccncc2c(C)c2c1[nH]c1ccccc12 [ELLIPTECINE]
NHDF
  IC50: > 10 µM

## COc1c(N2C[C@@H]3CCCN[C@@H]3C2)c(F)cc2c(=O)c(C(=O)O)cn(C3CC3)c12 [MOXIFLOXACIN]
Bacillus cereus
  MIC: 0.3 µg/mL (≈ 0.747 µM)
Priestia megaterium
  MIC: 0.003 µg/mL (≈ 0.00747 µM)
Bacillus subtilis
  MIC: 0.015 µg/mL (≈ 0.0374 µM)
[1]
  MIC: 0.03 µg/mL (≈ 0.0747 µM)
Staphylococcus aureus [2]
  MIC: 0.03 µg/mL (≈ 0.0747 µM)
Staphylococcus aureus [3]
  MIC: 12 µg/mL (≈ 29.9 µM)
Staphylococcus aureus [4]
  MIC: 50 µg/mL (≈ 125 µM)
[5]
  MIC: 0.07 µg/mL (≈ 0.174 µM)
Acinetobacter baumannii [7]
  MIC: 0.15 µg/mL (≈ 0.374 µM)
Escherichia coli [9]
  MIC: 0.03 µg/mL (≈ 0.0747 µM)
Haemophilus influenzae
  MIC: 0.03 µg/mL (≈ 0.0747 µM)
Pseudomonas aeruginosa
  MIC: 0.7 µg/mL (≈ 1.74 µM)
Saccharomyces cerevisiae
  MIC: > 100 µg/mL
Candida tropicalis
  MIC: > 100 µg/mL
Aspergillus niger
  MIC: > 100 µg/mL
[11]
  IC50: 0.85 µg/mL (≈ 2.12 µM)
[12]
  IC50: 5 µg/mL (≈ 12.5 µM)
